Published values collected from several papers.
Compare with care: the assays were run in different laboratories.
Effect on: enzyme activity
Mode: inhibitor
PDGFRA: Platelet-derived growth factor receptor alpha (PDGFRA, Homo sapiens, UniProt P16234)
PDGFRA D842V: Platelet-derived growth factor receptor alpha (PDGFRA, Homo sapiens, UniProt P16234, D842V)

SMILES | target | assay | setting | inhibition
CNC(=O)c1cc2c(Oc3ccc(NC(=O)C4(C(=O)Nc5ccc(F)cc5)CC4)cc3)ccnc2cc1OC | PDGFRA | radiometric | 1 µM | 71%
CS(=O)(=O)Nc1cccc(-c2csc(NC(=O)CSc3nc4nccnc4c(=O)n3CCc3ccccc3)n2)c1 | PDGFRA | – | 10 µM | 5%
CNCc1ccc(-c2cc(-c3nc(-c4ccc(S(=O)(=O)C(C)C)cc4)cnc3N)on2)cc1 | PDGFRA | – | 0.4 µM | 0%
COc1cc2ncnc(Nc3ccc(Oc4ccccc4)c(C)c3C)c2cc1OC | PDGFRA | – | 1 µM | 6%
COc1cc(-c2cc(-c3ccc(N4CCNCC4)cc3)cnc2N)cc(OC)c1OC | PDGFRA D842V | – | 0.1 µM | 54%
COc1cc2ncnc(Nc3ccc(Oc4ccccc4)cc3C)c2cc1OC | PDGFRA D842V | – | 1 µM | -1%
CC/C(=N\NC(=O)NCc1cccc(O)c1)c1ccc(O)c(C)c1O | PDGFRA D842V | – | 0.1 µM | 1.1%
CCCS(=O)(=O)Nc1ccc(F)c(C(=O)c2c[nH]c3ncc(-c4ccc(Cl)cc4)cc23)c1F | PDGFRA | – | 1 µM | < 10%
CNC(=O)c1cc(Oc2ccc(NC(=O)Nc3ccc(Cl)c(C(F)(F)F)c3)cc2)ccn1 | Platelet-derived growth factor receptor alpha (PDGFRA, Homo sapiens, UniProt P16234, V561D) | – | 0.3 µM | 99%
